Experimental data published in ChEMBL document CHEMBL1132190, “Synthesis of 1-substituted 3-(chloromethyl)-6-aminoindoline (6-amino-seco-CI) DNA minor groove alkylating agents and structure-activity relationships for their cytotoxicity” (J Med Chem, 1999).
In brackets after ≈: the same amount, converted by molar mass.

Key:
[1] = system: EMT6; test: Cytotoxicity in murine mammary carcinoma tumor cell line-EMT6, by growth inhibition assay.; type: functional, cell-based; details: Mus musculus
In short: (§1)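 Log-phase monolayers in α-MEM with 5% FBS, no antibiotics; seeded at 200 (AA8), 300 (UV4) or 50 (EMT6) cells/well. After 24 h, exposed to drug (DMSO stock, final DMSO <1%, medium pH 7.4) for 4 h at 37 °C, 5% CO₂, aerobic. Washed, then regrown 4 days. Methylene blue staining read cell density. IC50 = 50% growth inhibition versus same-plate controls.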

[2] = system: CHO-AA8; test: Cytotoxicity in chinese hamster ovary tumor cell line-AA8, by growth inhibition assay.; type: functional, cell-based; details: Cricetulus griseus; in short: as §1
[3] = system: UV4; test: Cytotoxicity in chinese hamster ovary tumor cell line -UV4 (repair deffective ERCC-1 mutant), by growth inhibition assay.; type: functional, cell-based; details: Cricetulus griseus; in short: as §1
[4] = system: SK-OV-3; test: Cytotoxicity in human ovarian tumor cell line-SKOV3, by growth inhibition assay.; type: functional, cell-based
In short: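 SKOV3 log-phase monolayers in α-MEM with 5% FBS, no antibiotics; 600 cells/well. After 24 h, 4 h aerobic drug exposure at 37 °C, 5% CO₂ (DMSO stock, final DMSO <1%, medium pH 7.4). Washed, then regrown 5 days. Methylene blue staining gave cell density. IC50 = 50% growth inhibition versus controls on the same plate.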

[5] = Solubility in 0.1 M phosphate buffer (pH 7.0) at room temperature.; type: physicochemical; details: read-out: S
In short: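 Solid suspended in 0.1 M phosphate buffer pH 7.0, sonicated 5 min at room temperature, centrifuged 5 min. Supernatant assayed by HPLC against a standard curve of known concentrations in acetonitrile. Three determinations, averaged.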

SMILES | IC50 [1] [nM] | IC50 [2] [nM] | IC50 [3] [nM] | IC50 [4] [nM] | solubility [5] [µM]
COc1ccc2[nH]c(C(=O)N3CC(CCl)c4ccc(N)cc43)cc2c1 (stereo not given) | 230 | 310 | 47 | 670 | 23 (≈ 8.18 µg/mL)
Nc1ccc2c(c1)N(C(=O)c1cc3cc(NC(=O)c4cc5ccccc5o4)ccc3[nH]1)CC2CCl (stereo not given) | 190 | 160 | 87 | 600 | –
COc1ccc2oc(C(=O)N3CC(CCl)c4ccc(N)cc43)cc2c1 (stereo not given) | 640 | 880 | 120 | 1100 | –
COc1ccc2[nH]c(S(=O)(=O)N3CC(CCl)c4ccc(N)cc43)cc2c1 (stereo not given) | 4900 | 8200 | 4300 | 2700 | –
COc1cc(OCCN(C)C)c2[nH]c(C(=O)N3CC(CCl)c4ccc(N)cc43)cc2c1 (stereo not given) | 90 | 140 | 29 | 160 | 47 (≈ 20.8 µg/mL)
CN(C)CCOc1ccc2[nH]c(C(=O)N3CC(CCl)c4ccc(N)cc43)cc2c1 (stereo not given) | 120 | 160 | 44 | 260 | 700 (≈ 289 µg/mL)
CCCC(=O)Nc1cc(/C=C/C(=O)N2CC(CCl)c3ccc(N)cc32)n(C)c1 (stereo not given) | 910 | 2100 | 310 | 1900 | –
COc1cc2cc(C(=O)N3CC(CCl)c4ccc(N)cc43)[nH]c2cc1OCCN(C)C (stereo not given) | 110 | 220 | 39 | 150 | > 1200
COc1ccc2oc(S(=O)(=O)N3CC(CCl)c4ccc(N)cc43)cc2c1 (stereo not given) | 2600 | 6600 | 2800 | 4400 | –
COc1cc2cc(C(=O)N3CC(CCl)c4ccc(N)cc43)[nH]c2c(OC)c1OC (stereo not given) | 270 | 350 | 55 | 630 | 32 (≈ 13.3 µg/mL)
